Assay results taken from ChEMBL document CHEMBL1142952, “Design, synthesis, and activity of 2-imidazol-1-ylpyrimidine derived inducible nitric oxide synthase dimerization inhibitors” (J Med Chem, 2007).
Activity calls are given as the source filed them.

Tests used:
[1] = biological target: Nitric oxide synthase, inducible (Homo sapiens, UniProt P35228); experiment: Inhibition of cytokine-induced iNOS expressed in human A172 cells assessed as inhibition of NO formation; type: cell-based, A 172
[2] = tested on: Sf9; experiment: Selectivity ratio, IC50 for ecNOS/IC50 for iNOS using tetracycline-induced system in SF9 cells; type: cell-based; details: Homo sapiens
In short: (§1)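 SF9 cells carrying a tetracycline-induced system expressing one NOS isoform (iNOS, ecNOS or bcNOS); cellular NO formation inhibition measured, compounds up to 10 µM.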

[3] = tested on: BSC-1; experiment: Selectivity ratio, IC50 for bcNOS/IC50 for iNOS using vaccinia virus-induced system in BSC1 cells; type: cell-based; details: Homo sapiens
In short: (§2)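 For each compound, the IC50 against bcNOS (b/i) or ecNOS (e/i) is divided by the iNOS IC50 from the same BSC-1 vaccinia system.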

[4] = tested on: BSC-1; experiment: Selectivity ratio, IC50 for ecNOS/IC50 for iNOS using vaccinia virus-induced system in BSC1 cells; type: cell-based; details: Homo sapiens; in short: as §2
[5] = Inhibition of tetracycline system-induced human NOS expressed in SF9 cells; in short: as §1
[6] = Inhibition of vaccinia virus system-induced human NOS expressed in BSC1 cells; type: cell-based; details: bsc-1
[7] = biological target: Nitric oxide synthase, inducible (Rattus norvegicus) (UniProt Q06518); experiment: Activity against rat cerebellum iNOS upto 1 uM
[8] = tested on: Sf9; experiment: Selectivity ratio, IC50 for bcNOS/IC50 for iNOS using tetracycline-induced system in SF9 cells; type: cell-based; details: Homo sapiens; in short: as §1
[9] = Bioavailability in dog at 3 mg/kg, po; type: ADME, organism-based, Canis lupus familiaris; details: in vivo
[10] = Clearance in dog at 3 mg/kg; type: ADME, organism-based, Canis lupus familiaris; set-up: dose 3 mg/kg; details: in vivo
[11] = Bioavailability in po and iv dosed rat 10 mg/kg, po; type: ADME, organism-based; details: in vivo
[12] = tested on: Rattus norvegicus; experiment: Amelioration of adjuvant-induced arthritis in sc dosed Lewis rat; type: functional, organism-based
In short: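 Adult male Lewis rats immunized intradermally at the proximal tail with Mycobacterium butyricum in incomplete Freund's adjuvant (10 mg/mL, 0.1 mL). Starting the next day, dosed subcutaneously at 3, 10 or 30 mg/kg or vehicle twice daily (12 h apart); naive group untreated; 10 rats per group. Weighed and clinically scored (0-4 per limb) 3 times weekly; radiological scoring; sacrifice at day 34-35.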

[13] = Half life in rat at 10 mg/kg, iv; type: ADME, organism-based; set-up: dose 10 mg/kg, route intravenous; details: in vivo
[14] = Half life in dog at 3 mg/kg, iv; type: ADME, organism-based, Canis lupus familiaris; set-up: dose 3 mg/kg, route intravenous; details: in vivo

Chain of Nitric oxide synthase, inducible (Rattus norvegicus) (Q06518 whole entry): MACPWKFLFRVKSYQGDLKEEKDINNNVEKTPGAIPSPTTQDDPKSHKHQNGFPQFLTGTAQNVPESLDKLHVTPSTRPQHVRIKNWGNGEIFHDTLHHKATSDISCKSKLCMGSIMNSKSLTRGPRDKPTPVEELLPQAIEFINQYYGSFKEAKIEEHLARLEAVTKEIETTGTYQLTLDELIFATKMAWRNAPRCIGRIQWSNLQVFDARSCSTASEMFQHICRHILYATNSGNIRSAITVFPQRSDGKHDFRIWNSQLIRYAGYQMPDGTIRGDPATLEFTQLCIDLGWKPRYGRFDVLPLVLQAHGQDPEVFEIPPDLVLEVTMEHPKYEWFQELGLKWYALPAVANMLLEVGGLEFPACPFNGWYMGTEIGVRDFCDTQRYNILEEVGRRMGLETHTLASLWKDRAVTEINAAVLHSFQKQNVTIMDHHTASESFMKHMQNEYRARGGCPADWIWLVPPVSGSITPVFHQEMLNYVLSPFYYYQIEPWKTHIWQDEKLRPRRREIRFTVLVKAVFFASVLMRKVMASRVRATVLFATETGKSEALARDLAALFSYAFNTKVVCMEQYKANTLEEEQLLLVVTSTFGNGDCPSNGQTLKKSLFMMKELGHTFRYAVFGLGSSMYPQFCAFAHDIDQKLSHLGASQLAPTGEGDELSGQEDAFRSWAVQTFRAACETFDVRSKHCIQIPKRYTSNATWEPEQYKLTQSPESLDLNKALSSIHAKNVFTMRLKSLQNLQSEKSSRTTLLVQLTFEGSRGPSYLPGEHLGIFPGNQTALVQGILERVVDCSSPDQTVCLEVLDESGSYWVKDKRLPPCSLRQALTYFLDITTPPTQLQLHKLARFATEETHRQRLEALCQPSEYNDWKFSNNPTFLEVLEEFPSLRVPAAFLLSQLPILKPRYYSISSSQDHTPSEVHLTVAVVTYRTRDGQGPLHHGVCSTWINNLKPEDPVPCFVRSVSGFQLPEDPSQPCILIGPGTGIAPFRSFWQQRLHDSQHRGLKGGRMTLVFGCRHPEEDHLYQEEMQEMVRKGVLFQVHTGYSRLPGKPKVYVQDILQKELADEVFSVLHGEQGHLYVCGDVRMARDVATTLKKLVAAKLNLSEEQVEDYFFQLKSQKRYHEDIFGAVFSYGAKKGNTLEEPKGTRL
Chain of Nitric oxide synthase, inducible (P35228 whole entry): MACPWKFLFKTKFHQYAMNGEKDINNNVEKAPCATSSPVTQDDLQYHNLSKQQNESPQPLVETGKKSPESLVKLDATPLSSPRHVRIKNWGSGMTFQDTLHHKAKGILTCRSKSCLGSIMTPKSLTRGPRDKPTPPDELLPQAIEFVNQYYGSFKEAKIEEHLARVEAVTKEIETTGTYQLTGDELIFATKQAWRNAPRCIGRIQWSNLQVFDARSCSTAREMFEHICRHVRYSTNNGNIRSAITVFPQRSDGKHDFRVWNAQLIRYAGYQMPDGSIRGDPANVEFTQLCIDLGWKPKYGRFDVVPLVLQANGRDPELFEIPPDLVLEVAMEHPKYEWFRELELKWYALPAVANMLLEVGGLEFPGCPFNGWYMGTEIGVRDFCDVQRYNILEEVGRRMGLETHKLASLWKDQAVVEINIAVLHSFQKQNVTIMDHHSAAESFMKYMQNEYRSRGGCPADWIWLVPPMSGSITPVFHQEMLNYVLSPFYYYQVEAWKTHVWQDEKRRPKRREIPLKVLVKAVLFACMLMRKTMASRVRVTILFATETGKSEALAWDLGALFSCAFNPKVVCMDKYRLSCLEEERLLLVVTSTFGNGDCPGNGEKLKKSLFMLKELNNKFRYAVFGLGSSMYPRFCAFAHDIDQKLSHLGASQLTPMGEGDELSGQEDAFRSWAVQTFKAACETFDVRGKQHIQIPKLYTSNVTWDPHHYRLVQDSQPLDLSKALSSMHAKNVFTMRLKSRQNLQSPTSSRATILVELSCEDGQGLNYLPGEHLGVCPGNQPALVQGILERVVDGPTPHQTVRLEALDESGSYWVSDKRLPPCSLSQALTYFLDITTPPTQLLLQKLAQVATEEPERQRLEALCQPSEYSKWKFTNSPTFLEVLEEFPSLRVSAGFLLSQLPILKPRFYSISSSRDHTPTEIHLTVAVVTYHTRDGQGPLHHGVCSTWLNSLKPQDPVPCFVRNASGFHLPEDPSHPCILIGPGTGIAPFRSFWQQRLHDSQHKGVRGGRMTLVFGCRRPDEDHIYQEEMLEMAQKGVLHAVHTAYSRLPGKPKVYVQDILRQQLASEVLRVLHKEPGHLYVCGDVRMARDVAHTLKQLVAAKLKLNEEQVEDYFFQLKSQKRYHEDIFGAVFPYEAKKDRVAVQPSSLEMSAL

| SMILES | IC50 [1] | Ratio IC50 [2] | Ratio IC50 [3] | Ratio IC50 [4] | IC50 [5] | IC50 [6] | Activity [7] | Ratio IC50 [8] | bioavailability [9] | clearance [10] | bioavailability [11] | Activity [12] | half-life [13] | half-life [14] |
| --- | --- | --- | --- | --- | --- | --- | --- | --- | --- | --- | --- | --- | --- | --- |
| COC(=O)N1CCN(c2ccnc(-n3ccnc3)n2)[C@@H](CC(=O)NCc2ccc3c(c2)OCO3)C1 | 0.00024 µM | 32 | 6 | 1100 | 0.01 µM | 0.018 µM | inactive | 16 | – | – | – | – | – | – |
| Cc1cc(N2CCN(C(=O)C(C)C)C(CC(=O)NCc3ccc4c(c3)OCO4)C2)nc(-n2ccnc2)n1 (stereo unspecified) | 0.0019 µM | 240 | 80 | > 300 | 0.046 µM | 0.08 µM | inactive | 120 | – | – | – | – | – | – |
| Cc1cc(N2CCN(C(=O)C(C)C)[C@H](CC(=O)NCc3ccc4c(c3)OCO4)C2)nc(-n2ccnc2)n1 | 0.00075 µM | 74 | 29 | > 400 | 0.13 µM | 0.35 µM | inactive | 80 | – | – | – | – | – | – |
| COC(=O)N1CCN(c2ccnc(-n3ccnc3)n2)C(CC(=O)NCc2ccc3c(c2)OCO3)C1 (stereo unspecified) | 0.00038 µM | 82 | 5 | 1700 | 0.012 µM | 0.024 µM | inactive | 25 | – | – | – | – | – | – |
| CCc1cc(N2CCC[C@@H]2C(=O)NCCc2ccc3c(c2)OCO3)nc(-n2ccnc2)n1 | 0.00052 µM | 170 | 67 | > 3800 | 0.016 µM | 0.025 µM | inactive | 280 | – | – | – | – | – | – |
| CCc1cc(N2CCC[C@@H]2CC(=O)NCc2ccc3c(c2)OCO3)nc(-n2ccnc2)n1 | 0.00013 µM | 65 | 15 | 7800 | 0.0071 µM | 0.0075 µM | inactive | 18 | – | – | – | – | – | – |
| O=C(NCCc1ccc2c(c1)OCO2)[C@H]1CCCN1c1ccnc(-n2ccnc2)n1 | 0.00048 µM | 181 | 19 | > 2000 | 0.011 µM | 0.025 µM | inactive | 74 | – | – | – | – | – | – |
| O=C(CC1CCCCN1c1ccnc(-n2ccnc2)n1)NCc1ccc(C(F)(F)F)cc1 (stereo unspecified) | 0.15 µM | – | 3 | 70 | – | 0.26 µM | inactive | – | – | – | – | – | – | – |
| Cc1cc(N2CCN(C)C(CC(=O)NCc3ccc4c(c3)OCO4)C2)nc(-n2ccnc2)n1 (stereo unspecified) | 0.012 µM | – | 72 | > 350 | – | 0.34 µM | inactive | – | – | – | – | – | – | – |
| CC(=O)N1CCN(c2ccnc(-n3ccnc3)n2)C(CC(=O)NCc2ccc3c(c2)OCO3)C1 (stereo unspecified) | 0.001 µM | – | 3 | > 10 | – | 0.32 µM | inactive | – | – | – | – | – | – | – |
| CC(C)CCN1CCN(c2ccnc(-n3ccnc3)n2)C(CC(=O)NCc2ccc3c(c2)OCO3)C1 (stereo unspecified) | 0.001 µM | – | 6 | 1000 | – | 0.01 µM | inactive | – | – | – | – | – | – | – |
| CNC(=O)N1CCN(c2ccnc(-n3ccnc3)n2)C(CC(=O)NCc2ccc3c(c2)OCO3)C1 (stereo unspecified) | 0.001 µM | – | 4 | > 250 | – | 0.45 µM | inactive | – | – | – | – | – | – | – |
| CN1CCN(c2ccnc(-n3ccnc3)n2)C(CC(=O)NCc2ccc3c(c2)OCO3)C1 (stereo unspecified) | 0.00048 µM | – | 2 | 1300 | – | 0.011 µM | inactive | – | – | – | – | – | – | – |
| CS(=O)(=O)N1CCN(c2ccnc(-n3ccnc3)n2)C(CC(=O)NCc2ccc3c(c2)OCO3)C1 (stereo unspecified) | 0.0007 µM | – | 12 | > 1000 | – | 0.074 µM | inactive | – | – | – | – | – | – | – |
| Cc1cc(N2CCC[C@@H]2CC(=O)NCc2ccc3c(c2)OCO3)nc(-n2ccnc2)n1 | 0.00012 µM | 91 | 8 | 1000 | 0.0045 µM | 0.0059 µM | inactive | 27 | – | – | – | – | – | – |
| O=C(CC1CN(S(=O)(=O)c2ccccc2)CCN1c1ccnc(-n2ccnc2)n1)NCc1ccc2c(c1)OCO2 (stereo unspecified) | 0.0027 µM | – | 9 | 1100 | – | 0.034 µM | inactive | – | – | – | – | – | – | – |
| O=C(C[C@H]1CCCN1c1ccnc(-n2ccnc2)n1)NCc1ccc2c(c1)OCO2 | 0.00028 µM | 47 | 5 | 2900 | 0.0055 µM | 0.0056 µM | inactive | 6 | – | – | – | – | – | – |
| O=C(CC1CCCCN1c1cc(C(F)(F)F)nc(-n2ccnc2)n1)NCc1ccc2c(c1)OCO2 (stereo unspecified) | 0.18 µM | – | > 31 | > 310 | – | 0.32 µM | inactive | – | – | – | – | – | – | – |
| Cc1cc(N2CCC[C@@H]2C(=O)NCCc2ccc3c(c2)OCO3)nc(-n2ccnc2)n1 | 0.00029 µM | 540 | 62 | > 5000 | 0.014 µM | 0.02 µM | inactive | 327 | 71% | 0.27 L/h/kg | 21% | inactive | 0.7 h | 2.5 h |
| Cc1cc(N2CCN(Cc3ccccc3)C(CC(=O)NCc3ccc4c(c3)OCO4)C2)nc(-n2ccnc2)n1 (stereo unspecified) | 0.025 µM | – | 130 | 350 | – | 0.16 µM | inactive | – | – | – | – | – | – | – |
| O=C(CC1CN(C(=O)NCc2ccccc2)CCN1c1ccnc(-n2ccnc2)n1)NCc1ccc2c(c1)OCO2 (stereo unspecified) | 0.00096 µM | – | 4 | 490 | – | 0.072 µM | inactive | – | – | – | – | – | – | – |
| O=C(CC1CCCCN1c1ccnc(-n2ccnc2)n1)NCc1ccc([N+](=O)[O-])cc1 (stereo unspecified) | 0.168 µM | – | > 10 | 74 | – | 0.94 µM | inactive | – | – | – | – | – | – | – |
| O=C(CC1CN(c2cccc(F)n2)CCN1c1ccnc(-n2ccnc2)n1)NCc1ccc2c(c1)OCO2 (stereo unspecified) | 0.00028 µM | – | 6 | 850 | – | 0.01 µM | inactive | – | – | – | – | – | – | – |
